# Measured values as given in ChEMBL document CHEMBL4351026, “Antifungal activity, mode of action variability, and subcellular distribution of coumarin-based antifungal azoles” (Eur J Med Chem, 2019).
# The source made the active and inactive calls. No cut-off for these calls is given here.
# Tests used:
# Candida albicans [1] = test: Antifungal activity against Candida albicans ATCC 90028 assessed as reduction in fungal cell growth incubated for 24 hrs by MTT based broth double dilution method; type: functional; conditions: ATCC 90028, 24 h
# Method in brief: (§1)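 Broth double-dilution in Casitone broth. Starter cultures were grown 24 or 48 h at 37 °C, 5% CO₂, diluted 1:100, and added to serial two-fold dilutions at 64 to 0.007 µg/mL. Final inoculum was 5 x 10^4 to 5 x 10^5 CFU/mL; DMSO was 0.0012–1.3%. Plates were incubated at 37 °C, 5% CO₂, then MTT was added for 2 h. MIC followed CLSI M27-A3. Triplicates, two independent experiments.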
# Candida albicans [2] = test: Antifungal activity against Candida albicans P-87 assessed as reduction in fungal cell growth incubated for 24 hrs by MTT based broth double dilution method; type: functional; conditions: P-87, 24 h; method in brief: as §1
# Candida albicans [3] = test: Antifungal activity against Candida albicans SN152 assessed as reduction in fungal cell growth incubated for 24 hrs by MTT based broth double dilution method; type: functional; conditions: SN152, 24 h; method in brief: as §1
# Nakaseomyces glabratus [4] = test: Antifungal activity against Candida glabrata ATCC 66032 assessed as reduction in fungal cell growth incubated for 24 hrs by MTT based broth double dilution method; type: functional; conditions: ATCC 66032, 24 h; method in brief: as §1
# Nakaseomyces glabratus [5] = test: Antifungal activity against Candida glabrata ATCC 2001 assessed as reduction in fungal cell growth incubated for 24 hrs by MTT based broth double dilution method; type: functional; conditions: ATCC 2001, 24 h; method in brief: as §1
# Nakaseomyces glabratus [6] = test: Antifungal activity against Candida glabrata 192 assessed as reduction in fungal cell growth incubated for 24 hrs by MTT based broth double dilution method; type: functional; conditions: Nakaseomyces glabratus, 192, 24 h; method in brief: as §1
# Candida parapsilosis [7] = test: Antifungal activity against Candida parapsilosis ATCC 90018 assessed as reduction in fungal cell growth incubated for 24 hrs by MTT based broth double dilution method; type: functional; conditions: Lodderomyces parapsilosis, ATCC 90018, 24 h; method in brief: as §1
# Candida parapsilosis [8] = test: Antifungal activity against Candida parapsilosis ATCC 22019 assessed as reduction in fungal cell growth incubated for 24 hrs by MTT based broth double dilution method; type: functional; conditions: Lodderomyces parapsilosis, ATCC 22019, 24 h; method in brief: as §1
# [9] = test system: Meyerozyma guilliermondii; test: Antifungal activity against Candida guilliermondii T-47 assessed as reduction in fungal cell growth incubated for 24 hrs by MTT based broth double dilution method; type: functional; conditions: T-47, 24 h; method in brief: as §1
# Candida dubliniensis = test: Antifungal activity against Candida dubliniensis T-99 assessed as reduction in fungal cell growth incubated for 24 hrs by MTT based broth double dilution method; type: functional; conditions: T-99, 24 h; method in brief: as §1
# Candida albicans [10] = test: Antifungal activity against Candida albicans ATCC 90028 assessed as reduction in fungal cell growth incubated for 48 hrs by MTT based broth double dilution method; type: functional; conditions: ATCC 90028, 48 h; method in brief: as §1
# Candida albicans [11] = test: Antifungal activity against Candida albicans SN152 assessed as reduction in fungal cell growth incubated for 48 hrs by MTT based broth double dilution method; type: functional; conditions: SN152, 48 h; method in brief: as §1
# Nakaseomyces glabratus [12] = test: Antifungal activity against Candida glabrata ATCC 66032 assessed as reduction in fungal cell growth incubated for 48 hrs by MTT based broth double dilution method; type: functional; conditions: ATCC 66032, 48 h; method in brief: as §1
# Nakaseomyces glabratus [13] = test: Antifungal activity against Candida glabrata 192 assessed as reduction in fungal cell growth incubated for 48 hrs by MTT based broth double dilution method; type: functional; conditions: Nakaseomyces glabratus, 192, 48 h; method in brief: as §1
# Cytochrome P450 3A4 = Cytochrome P450 3A4 (Homo sapiens, UniProt P08684); test: Inhibition of recombinant human CYP3A4 using Luciferin-PPXE as substrate preincubated for 10 mins followed by NADPH addition measured after 15 mins by luminometric method; type: ADME
# Sequence of Cytochrome P450 3A4 (P08684 whole entry): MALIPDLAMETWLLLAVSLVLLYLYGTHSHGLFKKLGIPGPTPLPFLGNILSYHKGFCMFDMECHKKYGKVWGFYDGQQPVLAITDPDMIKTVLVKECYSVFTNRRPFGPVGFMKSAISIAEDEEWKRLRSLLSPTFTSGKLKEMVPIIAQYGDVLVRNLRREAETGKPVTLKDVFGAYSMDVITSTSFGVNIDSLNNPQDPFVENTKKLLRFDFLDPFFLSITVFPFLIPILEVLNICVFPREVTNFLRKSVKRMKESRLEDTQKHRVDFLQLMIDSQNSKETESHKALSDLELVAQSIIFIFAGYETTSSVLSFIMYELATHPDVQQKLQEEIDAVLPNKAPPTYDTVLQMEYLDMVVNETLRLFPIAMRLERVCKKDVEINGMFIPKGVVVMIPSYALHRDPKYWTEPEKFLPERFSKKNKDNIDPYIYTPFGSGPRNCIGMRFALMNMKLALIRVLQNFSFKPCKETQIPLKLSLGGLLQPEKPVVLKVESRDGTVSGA
# Method in brief: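 P450-Glo luminescent assay, Luciferin-PPXE substrate. Compound was mixed with membranes containing recombinant human CYP3A4; controls were vehicle with membranes lacking CYP3A4. After 10 min preincubation at 37 °C, NADPH regeneration reagent was added and the mixture kept 15 min at 37 °C. Luciferin detection reagent stopped the reaction; after 20 min at room temperature, luminescence was read. Duplicates.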
# HepG2 = test: Cytotoxicity against human HepG2 cells assessed as reduction in cell viability at 5 to 50 uM incubated for 24 hrs by XTT assay; type: cell-based; conditions: hepg2, 24 h
# Method in brief: (§2)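 HEK-293T were grown in DMEM with 10% FBS; HepG2 in RPMI with 15% FBS; both at 37 °C, 5% CO₂. Cells (4000 HepG2 or 7000 HEK-293T per well) were seeded on poly-D-lysine wells. After 24 h the medium was renewed and compounds added at 5–50 µM from 1 mM stocks in 10% DMSO/0.3% Tween/PBS. After 24 h more, XTT was added for 2 h at 37 °C; absorbance was read at 475 nm against 660 nm reference.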
# HEK-293T [14] = test: Cytotoxicity against human HEK293T cells assessed as reduction in cell viability at 5 to 50 uM incubated for 24 hrs by XTT assay; type: cell-based; method in brief: as §2
# [15] = Cytotoxicity against human HepG2 cells assessed as reduction in cell viability at 5 to 50 uM incubated for 24 hrs by XTT assay relative to control; type: cell-based; conditions: read-out: INH
# Method in brief: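 HepG2 cells were maintained in RPMI with 15% FBS, 1% NEAA, 1% pyruvate and pen-strep-nystatin at 37 °C and 5% CO2. 4000 cells/well were plated on poly-D-lysine coating and given fresh medium after 24 h. Compounds were dosed at 5–50 µM from 1 mM stocks in 10% DMSO/0.3% Tween/PBS and incubated 24 h. Viability was read by XTT (2 h, 37 °C) at 475 nm against 660 nm.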
# [16] = (§3) Cytotoxicity against human HEK293T cells assessed as reduction in cell viability at 5 to 50 uM incubated for 24 hrs by XTT assay relative to control; type: cell-based, HEK-293T; conditions: HEK293T cells, read-out: INH
# Method in brief: (§4)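 HEK-293T cells were grown in DMEM with 10% FBS, 1% NEAA, 1% pyruvate and pen-strep-nystatin at 37 °C and 5% CO2. 7000 cells/well were seeded on poly-D-lysine-coated wells. After 24 h the medium was renewed and compounds were added at 5–50 µM from 1 mM stocks in 10% DMSO/0.3% Tween/PBS. After 24 h, XTT was added for 2 h at 37 °C, with absorbance read at 475 nm (reference 660 nm).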
# Candida albicans [17] = test: Antifungal activity against Candida albicans SN152 assessed as zone inhibition at 25 ug incubated for 24 hrs by disk diffusion method; type: functional, organism-based
# Method in brief: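 Strains were streaked on YPD agar and grown at 30 °C: 24 h for parental SN152, 48 h for the erg11ΔΔ erg3ΔΔ mutant. Colonies were suspended in PBS and adjusted to OD 0.02 (SN152) or 0.03 (mutant), then spread on Casitone plates. A 6-mm disk loaded with 25 µg compound was placed centrally. Plates were incubated at 30 °C and photographed after 24 h.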
# Candida albicans [18] = test: Antifungal activity against ERG11/ERG3 knocked out Candida albicans SN152 assessed as zone of inhibition at 25 ug […] by disk diffusion method; type: functional, organism-based
# HEK-293T [19] = test: as §3; type: cell-based; conditions: hek-293t, 24 h, 50 µM; method in brief: as §4
# [20] = Drug distribution in Candida albicans SN152 assessed as subcellular compound distribution at 10 uM incubated for 60 mins by fluorescent imaging analysis; type: ADME; conditions: 1 h
# Method in brief: (§5)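 Yeast were grown overnight at 30 °C in YPD liquid, diluted 1:10, and grown 2 h at 30 °C to log phase. Fluorescent azole was added at 10 µM final and incubated 60 min in the dark. Cells were washed once in PBS and imaged on slides in bright field and fluorescence (ex 427 nm, em 510 nm).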
# [21] = Drug distribution in Candida glabrata 2001 assessed as subcellular compound distribution at 10 uM incubated for 60 mins by fluorescent imaging analysis; type: ADME; conditions: nakaseomyces glabratus, 1 h; method in brief: as §5
compound,measurement,setting,value
CCC(CC)Oc1ccc2cc(C(=O)NCC(O)(Cn3ccnc3)c3ccc(Cl)cc3Cl)c(=O)oc2c1 (racemic),MIC,Candida albicans [1],0.03 µg/mL
same,MIC,Candida albicans [2],0.06 µg/mL
same,MIC,Candida albicans [3],0.06 µg/mL
same,MIC,Nakaseomyces glabratus [4],2 µg/mL
same,MIC,Nakaseomyces glabratus [5],2 µg/mL
same,MIC,Nakaseomyces glabratus [6],0.5 µg/mL
same,MIC,Candida parapsilosis [7],0.125 µg/mL
same,MIC,Candida parapsilosis [8],0.5 µg/mL
same,MIC,[9],0.25 µg/mL
same,MIC,Candida dubliniensis,0.25 µg/mL
same,MIC,Candida albicans [10],0.06 µg/mL
same,MIC,Candida albicans [11],0.06 µg/mL
same,MIC,Nakaseomyces glabratus [12],> 64 µg/mL
same,MIC,Nakaseomyces glabratus [13],1 µg/mL
same,IC50,Cytochrome P450 3A4,251 nM
same,Activity,HepG2,Non-Toxic
same,Activity,HEK-293T [14],Non-Toxic
same,"cytotoxicity at 24 h, up to 50 µM",[15],< 40%
same,"cytotoxicity at 24 h, up to 50 µM",[16],< 40%
C[C@@H](c1ncncc1F)[C@](O)(Cn1cncn1)c1ccc(F)cc1F [VORICONAZOLE],inhibition zone (IZ),Candida albicans [17],Active
same,inhibition zone (IZ),Candida albicans [18],inactive
same,MIC,Candida albicans [1],0.007 µg/mL
same,MIC,Candida albicans [2],0.007 µg/mL
same,MIC,Candida albicans [3],0.007 µg/mL
same,MIC,Nakaseomyces glabratus [4],0.5 µg/mL
same,MIC,Nakaseomyces glabratus [5],2 µg/mL
same,MIC,Nakaseomyces glabratus [6],0.125 µg/mL
same,MIC,Candida parapsilosis [7],0.015 µg/mL
same,MIC,Candida parapsilosis [8],0.03 µg/mL
same,MIC,[9],0.06 µg/mL
same,MIC,Candida dubliniensis,0.06 µg/mL
same,MIC,Candida albicans [10],0.007 µg/mL
same,MIC,Candida albicans [11],0.007 µg/mL
same,MIC,Nakaseomyces glabratus [12],4 µg/mL
same,MIC,Nakaseomyces glabratus [13],0.25 µg/mL
same,"cytotoxicity at 24 h, up to 50 µM",[15],< 40%
same,Activity,HEK-293T [19],< 40%
CCC(CC)Oc1ccc2cc(C(=O)NCC(O)(Cn3cncn3)c3ccc(Cl)cc3Cl)c(=O)oc2c1 (racemic),MIC,Candida albicans [1],0.06 µg/mL
same,MIC,Candida albicans [2],0.03 µg/mL
same,MIC,Candida albicans [3],0.06 µg/mL
same,MIC,Nakaseomyces glabratus [4],> 64 µg/mL
same,MIC,Nakaseomyces glabratus [5],> 64 µg/mL
same,MIC,Nakaseomyces glabratus [6],2 µg/mL
same,MIC,Candida parapsilosis [7],0.25 µg/mL
same,MIC,Candida parapsilosis [8],0.5 µg/mL
same,MIC,[9],0.5 µg/mL
same,MIC,Candida dubliniensis,0.5 µg/mL
same,MIC,Candida albicans [10],0.06 µg/mL
same,MIC,Candida albicans [11],0.06 µg/mL
same,MIC,Nakaseomyces glabratus [12],> 64 µg/mL
same,MIC,Nakaseomyces glabratus [13],> 64 µg/mL
same,IC50,Cytochrome P450 3A4,≥ 2500 nM
same,Activity,HepG2,Non-Toxic
same,Activity,HEK-293T [14],Non-Toxic
same,"cytotoxicity at 24 h, up to 50 µM",[15],< 40%
same,"cytotoxicity at 24 h, up to 50 µM",[16],< 40%
CCN(CC)c1ccc2cc(C(=O)NCC(O)(Cn3ccnc3)c3ccc(F)cc3F)c(=O)oc2c1 (racemic),inhibition zone (IZ),Candida albicans [17],Active
same,inhibition zone (IZ),Candida albicans [18],Active
same,MIC,Candida albicans [1],0.015 µg/mL
same,MIC,Candida albicans [2],0.06 µg/mL
same,MIC,Candida albicans [3],0.06 µg/mL
same,MIC,Nakaseomyces glabratus [4],8 µg/mL
same,MIC,Nakaseomyces glabratus [5],8 µg/mL
same,MIC,Nakaseomyces glabratus [6],2 µg/mL
same,MIC,Candida parapsilosis [7],0.015 µg/mL
same,MIC,Candida parapsilosis [8],0.125 µg/mL
same,MIC,[9],0.5 µg/mL
same,MIC,Candida dubliniensis,0.5 µg/mL
same,MIC,Candida albicans [10],0.06 µg/mL
same,MIC,Candida albicans [11],0.125 µg/mL
same,MIC,Nakaseomyces glabratus [12],32 µg/mL
same,MIC,Nakaseomyces glabratus [13],4 µg/mL
same,IC50,Cytochrome P450 3A4,1310 nM
same,Drug uptake,[20],Active
same,Drug uptake,[21],Active
